The array DNA melting data of Ke et al. (doi:10.1101/2024.01.08.574731)

Assays:
[1] = folding enthalpy; higher = less favourable; fluorescence melt of hairpins on a sequencing array, two-state fit; conditions: sodium 0.088 M
Outline: (§1)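 To match UV melts, fitted temperatures were raised by 9.35 °C. These fits were bootstrapped two-state models that gave melting temperature and folding enthalpy, combined by inverse variance over four replicates. The input was normalised Cy3 fluorescence of library hairpins with annealed Cy3 and quencher oligos on a sequenced MiSeq flow cell, imaged in 50 mM Na-HEPES pH 8.0, 25 mM NaCl in 2.5 °C steps up to 60 °C.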

[2] = melting temperature; fluorescence melt of hairpins on a sequencing array, two-state fit, raised by 9.35 °C to match UV melts; conditions: sodium 0.088 M
Outline: as §1

| Sequence | folding enthalpy [1] | Tm [2] |
| --- | --- | --- |
| GCAGGCGAAAGCCGTGC ((((((....))).))) | -17.1 kcal/mol | 62.8 °C |
| GCAGGCGAAAGCCTATGC ((((((....)))..))) | -13.9 kcal/mol | 47.6 °C |
| GCAGGGCGAAAGCACAGC ((.(.((....)).).)) | -20.6 kcal/mol | 56.8 °C |
| GCAGGGCGAAAGCAGTGC (((..((....))..))) | -18.3 kcal/mol | 56.7 °C |
| GCAGGGCGAAAGCATTGC (((..((....))..))) | -19.6 kcal/mol | 53 °C |
| GCAGGGCGAAAGCCAGGC ((..(((....)))..)) | -19.3 kcal/mol | 60.1 °C |
| GCAGGGCGAAAGCCCCGC ((.((((....)))).)) | -14.5 kcal/mol | 62.8 °C |
| GCAGGGCGAAAGCCGGGC ((..(((....)))..)) | -17.4 kcal/mol | 56.9 °C |
| GCAGGGCGAAAGCCTCGC ((..(((....)))..)) | -16.4 kcal/mol | 52 °C |
| GCAGGGCGAAAGCGCGGC ((.(.((....)).).)) | -29.2 kcal/mol | 62.9 °C |
| GCAGGGGGAAACCCCTAC (.(((((....))))).) | -14.2 kcal/mol | 35.4 °C |
| GCAGGGGGAAACTCCTGC (((((.(....).))))) | -43.4 kcal/mol | 57.6 °C |
| GCAGTAACGAAAGTTTGC (((..(((....)))))) | -21.9 kcal/mol | 37.6 °C |
| GCAGTAGCGAAAGCTTGC (((..(((....)))))) | -17.8 kcal/mol | 45 °C |
| GCAGTAGGAAACTACCGC ((.((((....)))).)) | -22.5 kcal/mol | 41 °C |
| GCAGTAGGAAACTACTAC (.(((((....))))).) | -17.2 kcal/mol | 32.2 °C |
| GCAGTCGAAAGACAATGC ((((((....)))..))) | -20.1 kcal/mol | 44.4 °C |
| GCAGTCGAAAGACAGTGC ((((((....)))..))) | -18.4 kcal/mol | 45.1 °C |
| GCAGTCGAAAGACGATGC ((((((....)))..))) | -18 kcal/mol | 46.5 °C |
| GCAGTCGAAAGACTGTGC ((((((....)))..))) | -18.3 kcal/mol | 55.3 °C |
| GCAGTGAAAACTGC (((((....))))) | -28.1 kcal/mol | 61.2 °C |
| GCAGTGCGAAAGCAGGGC ((..(((....)))..)) | -21.6 kcal/mol | 58.4 °C |
| GCAGTGCGAAAGCATAGC ((..(((....)))..)) | -15.8 kcal/mol | 55.4 °C |

| Sequence | folding enthalpy [1] | Tm [2] |
| --- | --- | --- |
| GCAGTGCGAAAGCCATGC (((..((....))..))) | -16.4 kcal/mol | 51.1 °C |
| GCAGTGCGAAAGCGGTGC (((..((....))..))) | -39.5 kcal/mol | 63.9 °C |
| GCAGTGGGAAACCACCGC ((.((((....)))).)) | -23.4 kcal/mol | 48.8 °C |
| GCAGTGGGAAACCGCTGC ((((.((....)).)))) | -49.4 kcal/mol | 62.1 °C |
| GCAGTTGGAAACAACTGC (((((((....))))))) | -63.5 kcal/mol | 62.5 °C |
| GCAGTTGGAAACAGCTGC ((((.((....)).)))) | -31.9 kcal/mol | 54.5 °C |
| GCAGTTGGAAACGACTGC (((((.(....).))))) | -39.5 kcal/mol | 55.3 °C |
| GCATAACGAAAGTTGTGC (((.(((....))).))) | -54.7 kcal/mol | 54.7 °C |
| GCATAACGAAAGTTTGC (((.(((....)))))) | -25.8 kcal/mol | 46 °C |
| GCATAACGAAAGTTTTGC (((.(((....))).))) | -30.7 kcal/mol | 48.8 °C |
| GCATAAGAAATTATGC ((((((....)))))) | -28.6 kcal/mol | 46.3 °C |
| GCATACCGAAAGGTTTGC (((.(((....))).))) | -42.2 kcal/mol | 54.4 °C |
| GCATACGAAAGTAAATGC ((((((....)))..))) | -30 kcal/mol | 42.6 °C |
| GCATACGAAAGTAAGTGC ((((((....)))..))) | -21.4 kcal/mol | 34.5 °C |
| GCATACGAAAGTATTTGC ((((((....)))..))) | -17.1 kcal/mol | 32.9 °C |
| GCATAGACGAAAGTCTGC (((..(((....)))))) | -15.5 kcal/mol | 46.3 °C |
| GCATAGCGAAAGCAACGC ((.(.((....)).).)) | -12 kcal/mol | 35.6 °C |
| GCATAGCGAAAGCATTGC (((..((....))..))) | -18.4 kcal/mol | 50.7 °C |
| GCATAGCGAAAGCCCTGC (((..((....))..))) | -7.04 kcal/mol | 29.5 °C |
| GCATAGCGAAAGCGACGC ((.(.((....)).).)) | -34.1 kcal/mol | 63.7 °C |
| GCATAGCGAAAGCGGTGC (((..((....))..))) | -32.6 kcal/mol | 63.6 °C |
| GCATAGCGAAAGCTACGC ((.((((....)))).)) | -20.3 kcal/mol | 52.9 °C |
| GCATAGGCGAAAGCCTGC (((..(((....)))))) | -13.5 kcal/mol | 49 °C |

| Sequence | folding enthalpy [1] | Tm [2] |
| --- | --- | --- |
| GCATATACGAAAGTATGC (((..(((....)))))) | -22.3 kcal/mol | 41.5 °C |
| GCATATGGAAACATGTGC (((.(((....))).))) | -36.6 kcal/mol | 49 °C |
| GCATCACGAAAGTGTTGC (((.(((....))).))) | -44 kcal/mol | 55 °C |
| GCATCAGAAATGATGC ((((((....)))))) | -38.7 kcal/mol | 57.9 °C |
| GCATCCACGAAAGTGTGC (((..(((....)))))) | -14.3 kcal/mol | 37.6 °C |
| GCATCCGAAAGGAACTGC ((((((....)))..))) | -17.1 kcal/mol | 33.5 °C |
| GCATCCGAAAGGAATGC ((((((....))).))) | -32.3 kcal/mol | 55.4 °C |
| GCATCCGAAAGGATTGC ((((((....))).))) | -16.6 kcal/mol | 53.8 °C |
| GCATCCGAAAGGATTTGC ((((((....)))..))) | -18.5 kcal/mol | 43.9 °C |
| GCATCCGGAAACAGATGC (((((.(....).))))) | -36.8 kcal/mol | 45 °C |
| GCATCCGGAAACGAATGC ((((.((....)).)))) | -44.1 kcal/mol | 45.5 °C |
| GCATCGCGAAAGCAATGC ((((.((....)).)))) | -24.6 kcal/mol | 60.2 °C |
| GCATCGCGAAAGCAGTGC (((..((....))..))) | -18 kcal/mol | 52.3 °C |
| GCATCGCGAAAGCGCTGC (((.(((....))).))) | -42 kcal/mol | 56 °C |
| GCATCGCGAAAGCGTAGC ((..(((....)))..)) | -17.1 kcal/mol | 48.5 °C |
| GCATCGCGAAAGCTAAGC ((.(.((....)).).)) | -6.7 kcal/mol | 30.7 °C |
| GCATCGCGAAAGCTGTGC (((..((....))..))) | -21.1 kcal/mol | 45.8 °C |
| GCATCGGAAACGATGC ((((((....)))))) | -35.8 kcal/mol | 68.6 °C |
| GCATCTCGAAAGAGCTGC (((.(((....))).))) | -30.9 kcal/mol | 48.2 °C |
| GCATCTCGAAAGAGTTGC (((.(((....))).))) | -33.9 kcal/mol | 50.6 °C |
| GCATCTTCGAAAGAATGC (((..(((....)))))) | -23.2 kcal/mol | 33.4 °C |
| GCATGACGAAAGTCTTGC (((.(((....))).))) | -38.3 kcal/mol | 57.5 °C |
| GCATGAGGAAACTCATGC (((((((....))))))) | -40.3 kcal/mol | 65.3 °C |

| Sequence | folding enthalpy [1] | Tm [2] |
| --- | --- | --- |
| GCATGCCGAAAGGCTTGC (((.(((....))).))) | -26.9 kcal/mol | 66.2 °C |
| GCATGCGAAAGCAAGTGC ((((((....)))..))) | -17.8 kcal/mol | 46.8 °C |
| GCATGCGAAAGCAATGC ((((((....))).))) | -31 kcal/mol | 64.2 °C |
| GCATGCGAAAGCACCTGC ((((((....)))..))) | -10.9 kcal/mol | 33 °C |
| GCATGCGAAAGCAGCTGC ((((((....)))..))) | -17.9 kcal/mol | 54 °C |
| GCATGCGAAAGCATGTGC ((((((....)))..))) | -15.5 kcal/mol | 64 °C |
| GCATGCGGAAACGCGTGC (((.(((....))).))) | -45.2 kcal/mol | 67.6 °C |
| GCATGGCGAAAGCAAAGC ((.(.((....)).).)) | -10.9 kcal/mol | 31.8 °C |
| GCATGGCGAAAGCAACGC ((.(.((....)).).)) | -10.8 kcal/mol | 30.7 °C |
| GCATGGCGAAAGCACTGC (((..((....))..))) | -20.6 kcal/mol | 46.3 °C |
| GCATGGCGAAAGCGCTGC (((..((....))..))) | -18.6 kcal/mol | 51.6 °C |
| GCATGGCGAAAGCTATGC ((((.((....)).)))) | -37.9 kcal/mol | 66.6 °C |
| GCATGGGGAAACTCATGC (((((.(....).))))) | -40.3 kcal/mol | 51.9 °C |
| GCATGTCCGAAAGGATGC (((..(((....)))))) | -16.4 kcal/mol | 40.2 °C |
| GCATGTCGAAAGACTTGC (((.(((....))).))) | -43.8 kcal/mol | 54.6 °C |
| GCATGTGAAAACATGC ((((((....)))))) | -38.3 kcal/mol | 64 °C |
| GCATGTGGAAACATATGC ((((.((....)).)))) | -30.9 kcal/mol | 49.5 °C |
| GCATTAGGAAACCAATGC (((((.(....).))))) | -29.6 kcal/mol | 39.6 °C |
| GCATTAGGAAACTGATGC ((((.((....)).)))) | -36.7 kcal/mol | 45.4 °C |
| GCATTCGAAAGAATGTGC ((((((....)))..))) | -36.8 kcal/mol | 50.6 °C |
| GCATTGCGAAAGCACAGC ((..(((....)))..)) | -15.2 kcal/mol | 35.4 °C |
| GCATTGCGAAAGCACGGC ((..(((....)))..)) | -16.6 kcal/mol | 40 °C |
